pIC50, pKi: −log10 of the molar value.

For experiment [1], the target named is T1, Urokinase-type plasminogen activator (Homo sapiens, UniProt P00749). As to the kind of experiment: Inhibition of human uPA using pyroGlu-Gly-Arg-p-NA.HCl as substrate preincubated for 15 mins prior substrate addition measured for 10 mins by spectrophotometry.
Experiment [2] deals with Tissue-type plasminogen activator (Homo sapiens, UniProt P00750). As to the kind of experiment: Inhibition of recombinant tPA using H-D-Ile-Pro-Arg-pNA.2HCl as substrate preincubated for 15 mins prior substrate addition measured for 10 mins by spectrophotometry. Put shortly: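 Recombinant tPA, about 5 mU, in Tris buffer pH 8.3, with inhibitor at 0–250 µM final from DMSO stocks, preincubated 15 min at 37 °C. […] Initial rate came from 405 nm absorbance (0–0.25 AU, 10 min) at 37 °C, measured in duplicate. IC50 was the inhibitor level reducing activity to 50%.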

In the next experiment the target is Prothrombin (Homo sapiens, UniProt P00734). As to the kind of experiment: Inhibition of human plasma thrombin using pyroGlu-Pro-Arg-p-NA.HCl as substrate preincubated for 15 mins prior substrate addition measured for 10 mins by spectrophotometry. Summed up: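 Human plasma thrombin (about 5 mU) in Tris pH 8.3 was given a 15-min 37 °C preincubation with inhibitor at 0–250 µM final, from DMSO stocks. […] Absorbance at 405 nm gave the initial rate over 0–0.25 AU in 10 min, at 37 °C, in duplicate. IC50 was taken as 50% activity loss.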

In another experiment the target is Plasminogen (Homo sapiens, UniProt P00747). The experiment in a line: Inhibition of human plasma plasmin using pyroGlu-Pro-Arg-p-NA.HCl as substrate preincubated for 15 mins prior substrate addition measured for 10 mins by spectrophotometry. Summed up:
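Plasmin from human plasma, about 5 mU, in Tris buffer pH 7.4, preincubated 15 min at 37 °C with inhibitor (0–250 µM final, DMSO stocks). […] Initial rate was read at 405 nm (0–0.25 AU within 10 min) at 37 °C. Assays ran in duplicate, and IC50 was the concentration halving activity.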

The target of experiment [3] is T1, Urokinase-type plasminogen activator. As to the kind of experiment: Non-competitive inhibition of human uPA using pyroGlu-Gly-Arg-p-NA.HCl as substrate preincubated for 15 mins prior substrate addition measured for 10 mins by spectrophotometry.
For experiment [4] the target is unchanged. As to the kind of experiment: Competitive inhibition of human uPA using pyroGlu-Gly-Arg-p-NA.HCl as substrate preincubated for 15 mins prior substrate addition measured for 10 mins by spectrophotometry. Put shortly:
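Human uPA (about 1 mU) in 50 mM Tris pH 8.8 at 37 °C. […] Initial rate taken over 0–0.25 absorbance units in 10 min. Duplicates; IC50 is the concentration giving 50% activity.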

Sequence of Tissue-type plasminogen activator (P00750 whole entry): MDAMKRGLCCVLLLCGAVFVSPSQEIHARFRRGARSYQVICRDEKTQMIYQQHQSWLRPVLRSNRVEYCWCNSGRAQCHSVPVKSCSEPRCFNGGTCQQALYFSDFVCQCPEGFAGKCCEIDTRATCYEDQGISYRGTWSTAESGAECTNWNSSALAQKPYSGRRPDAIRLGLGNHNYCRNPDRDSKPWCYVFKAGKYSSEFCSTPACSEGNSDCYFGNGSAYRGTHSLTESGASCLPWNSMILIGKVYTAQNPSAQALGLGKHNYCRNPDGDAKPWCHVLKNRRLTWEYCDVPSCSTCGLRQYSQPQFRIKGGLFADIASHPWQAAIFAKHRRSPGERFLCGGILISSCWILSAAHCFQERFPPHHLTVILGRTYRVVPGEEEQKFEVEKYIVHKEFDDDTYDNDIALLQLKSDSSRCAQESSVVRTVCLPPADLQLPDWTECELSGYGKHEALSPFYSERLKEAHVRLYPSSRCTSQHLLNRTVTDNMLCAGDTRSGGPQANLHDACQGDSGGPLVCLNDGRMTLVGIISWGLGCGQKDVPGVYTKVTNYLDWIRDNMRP
Sequence of Plasminogen (P00747 97-580 limits assumed): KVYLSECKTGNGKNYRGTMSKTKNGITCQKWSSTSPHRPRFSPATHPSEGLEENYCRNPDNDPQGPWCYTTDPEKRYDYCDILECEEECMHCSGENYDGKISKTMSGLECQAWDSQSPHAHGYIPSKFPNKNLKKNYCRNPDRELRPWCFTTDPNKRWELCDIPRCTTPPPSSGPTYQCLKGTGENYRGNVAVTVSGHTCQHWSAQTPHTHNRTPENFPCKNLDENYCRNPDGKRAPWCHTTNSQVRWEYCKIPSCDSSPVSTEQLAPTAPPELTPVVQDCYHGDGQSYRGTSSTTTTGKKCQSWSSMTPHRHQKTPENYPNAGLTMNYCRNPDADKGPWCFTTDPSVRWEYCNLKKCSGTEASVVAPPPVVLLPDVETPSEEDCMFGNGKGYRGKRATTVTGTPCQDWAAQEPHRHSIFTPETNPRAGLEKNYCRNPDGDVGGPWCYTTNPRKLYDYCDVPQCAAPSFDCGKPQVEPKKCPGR
Sequence of Plasminogen (P00747 581-810 limits assumed): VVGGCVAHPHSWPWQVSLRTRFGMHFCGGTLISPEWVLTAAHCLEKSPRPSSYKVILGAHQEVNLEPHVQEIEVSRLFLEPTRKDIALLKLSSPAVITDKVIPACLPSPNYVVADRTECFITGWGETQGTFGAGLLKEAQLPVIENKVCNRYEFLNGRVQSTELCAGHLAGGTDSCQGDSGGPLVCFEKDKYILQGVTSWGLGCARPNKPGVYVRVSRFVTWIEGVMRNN

As to `COc1cccc(-c2ccc(NC(=O)c3ccc4ccccc4c3)cc2)c1`, in experiment [1], the pIC50 is 5.01.

Compound `COc1ccc2cc(C(=O)Nc3ccccc3)ccc2c1` showed a pIC50 in experiment [1] below 4.21.

Compound `COC(=O)c1ccc(-c2ccc(NS(=O)(=O)c3ccc4cc(OC)ccc4c3)cc2)cc1` gave a pIC50 in experiment [1] of 4.80.

Compound `COc1ccc2cc(C(=O)Nc3ccc(-c4ccc(OC)c(OC)c4)cc3)ccc2c1` gave a pIC50 in experiment [1] of 4.51.

As to `COc1ccc2cc(S(=O)(=O)Nc3ccc(-c4cccc(Cl)c4)cc3)ccc2c1`, in experiment [1], the pIC50 is below 4.21.

`COC(=O)c1cccc(-c2ccc(NC(=O)c3ccc4cc(C(=O)OC)ccc4c3)cc2)c1` showed a pIC50 in experiment [1] of 4.85.

Take `COc1ccc2cc(S(=O)(=O)Nc3ccc(-c4cccc(C(F)(F)F)c4)cc3)ccc2c1`: the pIC50 was 5.39 in experiment [1] and 4.89 in experiment [2].

In experiment [1], `NCc1ccc(NC(=O)c2ccc3cc(C(N)=O)ccc3c2)cc1` showed a pIC50 of 4.35.

Consider `COC(=O)c1cccc(-c2ccc(NC(=O)c3ccc4cc(Cl)ccc4c3)cc2)c1`, for which the pIC50 in experiment [1] was 5.15.

`COc1ccc2cc(S(=O)(=O)Nc3ccc(-c4cccc(C(N)=O)c4)cc3)ccc2c1` showed a pIC50 in experiment [1] below 4.21.

The compound `COc1ccc(-c2ccc(NC(=O)c3ccc4cc(OC)ccc4c3)cc2)cc1` showed a pIC50 in experiment [1] of 4.92.

`CCOC(=O)N1CCN(C(=O)[C@H](Cc2cccc(C(=N)N)c2)NS(=O)(=O)c2c(C(C)C)cc(C(C)C)cc2C(C)C)CC1`: the pKi in experiment [2] is 5.31.

`O=C(Nc1ccccc1)c1ccc2ccccc2c1` had a pIC50 in experiment [1] below 4.21.

Regarding `N=C(N)c1ccc(/C=C2/N=C(c3ccccc3)OC2=O)cc1`, the pIC50 in experiment [1] is 6.70; in experiment [2], below 4.00; on Prothrombin, below 4.00; at Plasminogen, below 4.00.

The compound `COC(=O)c1cccc(-c2ccc(NC(=O)c3ccc4ccccc4c3)cc2)c1` showed a pIC50 in experiment [1] of 4.80.

On to `[H]/N=C(\N)c1ccc2cc(C(=O)Nc3ccc(CN)cc3)ccc2c1`, for which the pIC50 (in experiment [2]; against Prothrombin; at Plasminogen) was below 4.21 in each case.

In experiment [1], `O=C(Nc1ccccc1)c1ccc2cc(Br)ccc2c1` showed a negative logarithm of the IC50 (pIC50) below 4.21.

The compound `COc1ccc(-c2ccc(NS(=O)(=O)c3ccc4cc(OC)ccc4c3)cc2OC)cc1` gave a pIC50 in experiment [1] of 5.10.

As for `COc1ccc(-c2ccc(NS(=O)(=O)c3ccc4cc(OC)ccc4c3)cc2)cc1`, in experiment [1], the pIC50 is 4.64.

The compound `COc1ccc2cc(S(=O)(=O)Nc3ccc(-c4cccc(N)c4)cc3)ccc2c1` had a pIC50 in experiment [1] of 4.21.

Compound `COc1ccc2cc(S(=O)(=O)Nc3ccc(-c4cccc([N+](=O)[O-])c4)cc3)ccc2c1` gave a negative logarithm of the IC50 (pIC50) in experiment [1] of 5.16.

As to `NC(=O)c1ccc2cc(C(=O)Nc3ccc(-c4cccc(Cl)c4)cc3)ccc2c1`, the pIC50 in experiment [1] was 5.09.

Turning to `COc1cccc(-c2ccc(NS(=O)(=O)c3ccc4cc(OC)ccc4c3)cc2)c1`, the pIC50 in experiment [1] is 4.72.

Turning to `COC(=O)c1cccc(-c2ccc(NC(=O)c3ccc4cc(OC)ccc4c3)cc2)c1`, the pIC50 in experiment [1] is 5.40; in experiment [2], 5.08; against Prothrombin, below 4.21; at Plasminogen it was 5.40.

For `COc1cccc(-c2ccc(NS(=O)(=O)c3ccc4ccccc4c3)cc2)c1`, the pIC50 in experiment [1] was 4.51.

Take `COC(=O)c1cccc(-c2ccc(NC(=O)c3ccc4cc(C#N)ccc4c3)cc2)c1`: the pIC50 in experiment [1] is 5.05.

For `C[C@H](NC(=O)[C@@H](CO)NS(=O)(=O)Cc1ccccc1)C(=O)NCc1ccc(C(=N)N)cc1`, the pKi in experiment [2] is 5.13; at Prothrombin, 7.00.

`COc1ccc2cc(S(=O)(=O)Nc3ccc(-c4ccccc4)cc3)ccc2c1` had a pIC50 in experiment [1] of 4.51.

In the case of `COC(=O)c1cccc(-c2ccc(NS(=O)(=O)c3ccc4cc(OC)ccc4c3)cc2)c1`, the pIC50 in experiment [3] was 5.55; in experiment [2], 4.59; against Prothrombin, below 4.21; on Plasminogen, below 4.21.

For `COc1ccc(-c2ccc(NC(=O)c3ccc4cc(C(N)=O)ccc4c3)cc2OC)cc1`, the pIC50 is 5.19 in experiment [1] and 5.01 in experiment [2].

`COC(=O)c1cccc(-c2ccc(NC(=O)c3ccc4cc(Br)ccc4c3)cc2)c1` showed a pIC50 in experiment [1] of 4.96.

Regarding `COc1ccc2cc(C(=O)Nc3ccc(-c4cccc(C(F)(F)F)c4)cc3)ccc2c1`, the pIC50 is 5.68 in experiment [3], 5.28 in experiment [2], below 4.21 against Prothrombin and 5.19 against Plasminogen.

With `COc1cc(NC(=O)c2ccc3cc(C(=N)N)ccc3c2)cc(OC)c1`, the pIC50 in experiment [1] was 5.59; in experiment [2], below 4.21; against Prothrombin, below 4.21; on Plasminogen it was 4.89.

The compound `COC(=O)c1cccc(-c2ccc(NS(=O)(=O)c3ccc4ccccc4c3)cc2)c1` showed a pIC50 in experiment [1] of 4.80.

As to `COc1ccc2cc(S(=O)(=O)Nc3ccc(-c4cccc(F)c4)cc3)ccc2c1`, the pIC50 in experiment [1] was below 4.21.

Turning to `COC(=O)c1cccc(-c2ccc(NC(=O)c3ccc4cc(C(N)=O)ccc4c3)cc2)c1`, the pIC50 in experiment [1] was 5.44; in experiment [2], 4.96; on Prothrombin it was below 3.90; at Plasminogen, below 3.90.

As to `N=C(N)c1ccc2cc(C(=O)Nc3ccccc3)ccc2c1`, the pIC50 was 4.89 in experiment [1], 3.90 in experiment [2], 4.25 on Prothrombin and 4.66 at Plasminogen. Moreover, in experiment [4], the pKi was 5.72.

Consider `COC(=O)c1ccc(-c2ccc(NS(=O)(=O)c3ccc4ccccc4c3)cc2)cc1`, for which the pIC50 in experiment [1] is 5.01.

Turning to `COc1cccc(-c2ccc(NC(=O)c3ccc4cc(C(N)=O)ccc4c3)cc2)c1`, the pIC50 in experiment [1] is 5.54; in experiment [2], 5.24; against Prothrombin it was below 4.21; on Plasminogen it was 4.92.

With `COc1ccc(-c2ccc(NC(=O)c3ccc4cc(OC)ccc4c3)cc2OC)cc1`, the pIC50 in experiment [1] is below 4.51.

In experiment [1], `COc1ccc2cc(S(=O)(=O)Nc3ccc(-c4ccc(OC)c(OC)c4)cc3)ccc2c1` showed a pIC50 of 5.10.

With `COC(=O)c1ccc2cc(C(=O)Nc3ccccc3)ccc2c1`, in experiment [1], the pIC50 is below 4.21.

On to `NC(=O)c1ccc2cc(C(=O)Nc3ccc(-c4cccc(C(F)(F)F)c4)cc3)ccc2c1`, for which the pIC50 in experiment [3] is 5.62; in experiment [2] it was 5.47; on Prothrombin it was below 4.21; against Plasminogen it was 5.20.

In experiment [1], `COc1cccc(-c2ccc(NC(=O)c3ccc4cc(C#N)ccc4c3)cc2)c1` gave a pIC50 of 4.70.

Turning to `COc1cccc(-c2ccc(NC(=O)c3ccc4cc(OC)ccc4c3)cc2)c1`, the pIC50 in experiment [1] is 5.40; in experiment [2], 4.68; on Prothrombin it was below 4.21; against Plasminogen, 4.70.

As to `O=C(O)c1ccc2cc(C(=O)Nc3ccccc3)ccc2c1`, in experiment [1], the pIC50 was below 4.21.

For `N#Cc1ccc2cc(C(=O)Nc3ccccc3)ccc2c1`, in experiment [1], the pIC50 was below 4.21.

Take `COC(=O)c1cccc(-c2ccc(NC(=O)c3ccc4cc(N)ccc4c3)cc2)c1`: the pIC50 in experiment [1] is 4.51.

The compound `N#Cc1ccc2cc(C(=O)Nc3ccc(-c4cccc(C(=O)O)c4)cc3)ccc2c1` gave a pIC50 in experiment [1] below 3.60.

`COc1cc(NC(=O)c2ccc3cc(C(N)=O)ccc3c2)cc(OC)c1` showed a pIC50 in experiment [1] of 4.52.

Consider `COc1ccc2cc(C(=O)Nc3ccc(-c4cccc([N+](=O)[O-])c4)cc3)ccc2c1`, for which the pIC50 in experiment [1] is 5.59; in experiment [2], 5.07; against Prothrombin it was below 4.21; on Plasminogen, 4.51.

In experiment [1], `Nc1ccc2cc(C(=O)Nc3ccccc3)ccc2c1` gave a pIC50 below 4.21.

Turning to `NC(=O)c1ccc2cc(C(=O)Nc3ccccc3)ccc2c1`, the pIC50 in experiment [3] was 4.82.
